The source of these data is PMC10878326 (Cell chemical biology, 2023).

Assay [1] concerns lipid droplets in uninfected HC-04 cells. The assay can be described thus: HCS LipidTOX lipid droplet staining in uninfected HC-04 cells. The class given is cell-based, human.
Assay [2] concerns P. berghei infected HepG2 cells. As to the kind of experiment: Cell Painting morphological profile compared with landmark compound set. The class given is cell-based, human.
The target of the next assay is P. berghei liver stages. The assay can be described thus: P. berghei luciferase liver stage assay. The class given is cell-based, Plasmodium berghei. As to conditions: IC50 used to set 1x and 2x treatment of HC-04 cells.
The test system of assay [3] is P. berghei schizonts in HC-04 cells. As to the kind of experiment: Confocal imaging of P. berghei infected HC-04 cells treated with compound. The class given is cell-based, Plasmodium berghei. The conditions noted are these: HC-04, 1x and 2x IC50, 48 hpi. The method in brief: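 HC-04 cells were seeded at 16,000 cells/well on poly-L-lysine-coated chamber slides and pretreated 24 h with test compound, NR1D2 inhibitor or DMSO. They were then infected with P. berghei Luc sporozoites (MOI 1:1), with treatment kept to 48 hpi. Cells were fixed in 4% PFA, permeabilised with 0.1% Triton X-100 and blocked in 1% BSA. Staining: anti-UIS4 1:1000 overnight at 4 °C, anti-NR1D2 1:500, LipidTOX 1:500 and DAPI. Imaging was at 63x oil. Merozoites per schizont were counted. Two biological replicates; one-way ANOVA with Dunnett's test.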

The subject of a further assay is NR1D2. As to the kind of experiment: Western blot of NR1D2 protein in uninfected HC-04 cells. It counts as cell-based, human. As to conditions: uninfected HC-04, 1x to 10x IC50, 48 hours. The gist of the method: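 Uninfected HC-04 cells were exposed 48 h to varying concentrations of test compound or NR1D2 inhibitor, then lysed. Protein was measured by DC assay, resolved by SDS-PAGE and transferred to nitrocellulose. Blots were blocked 1 h in 5% blocker and probed with anti-NR1D2 at 1:1000. Levels were expressed relative to beta actin.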

For a further assay, the system named is NR1D2 transcript. As to the kind of experiment: qPCR of NR1D2 transcript in treated HC-04 cells. It counts as cell-based, human. The conditions noted are these: HC-04, post treatment 48h. The method in brief: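 HC-04 cells were treated 48 h with varying concentrations of test compound or NR1D2 inhibitor. Cells were harvested, RNA was extracted, and NR1D2 transcript was quantified by qPCR with gene-specific primers.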
(In general: In qPCR the cycle at which signal appears reflects the starting amount.)

Assay [4] deals with P. berghei in NR1D2 knockdown lines. As to the kind of experiment: Parasite development IC50 shift in NR1D2 shRNA knockdown cells. The class given is cell-based, Plasmodium berghei. As to conditions: stable shRNA knockdown, luciferase after 48 hours.
In assay [5] the test system is P. falciparum asexual blood stages. As to conditions: cited from earlier work.

For `O=C1C(O)=C([C@H]2CC[C@H](c3ccc(Cl)cc3)CC2)C(=O)c2ccccc21` [atovaquone], the “HCS lipid tox staining intensities” value in assay [1] is “did not observe any significant changes”.
As for `Cc1cccc2sc(C(=O)NCc3cccc(NS(N)(=O)=O)c3)c(Cl)c12` [MMV1452174], the “morphological profile similarity / inferred host pathway” value in assay [2] is “potential modulator of the host S1P pathway”. Besides, the “HCS lipid tox staining intensities” value in assay [1] is “did not observe any significant changes”.
The molecule `N#CC(C(=O)c1cc(S(=O)(=O)N2CCc3ccccc3C2)ccc1Cl)c1ccccn1` (stereo not shown) [MMV1346624] gave an IC50 against P. berghei liver stages of 1040 ± 730 nM. Moreover, in assay [2], the “morphological profile similarity / inferred host pathway” value was “phenocopied treatment with tamoxifen, endoxifen and lichochalcone A”. Moreover, in assay [3], the “number of merozoites per schizont relative to DMSO” value is recorded as “significant reduction” and the “parasite size relative to DMSO controls” value is “smaller”. Besides, the “NR1D2 protein expression level (western blot)” value (shortened to “NR1D2 protein expression level”) in the assay on NR1D2 is reported as “dose dependent reduction”. Also, the “NR1D2 RNA expression levels” value in the assay with NR1D2 transcript is reported as “no significant changes”. Further, in assay [4], the “difference in IC50 in NR1D2 knockdown lines relative to wild type cells” value was “did not see any differences”. Further, the “activity against asexual blood stages” value in assay [5] is “little activity”.
Turning to `CC1(C)c2nc(-c3ccc(F)cc3)c(Nc3ccc(Cl)cc3)n2CCN1C(=O)CN` [GNF179], the “HCS lipid tox staining intensities” value in assay [1] is recorded as “did not observe any significant changes”.
Take `CN1CCN(Cc2cc(CNC3(c4ccccc4F)CCCC3)ccc2O)CC1` [ARN5187, reference compound]: the “number of merozoites per schizont relative to DMSO” value in assay [3] is listed as “lower number of merozoites per schizont”. Besides, the “NR1D2 protein expression level” value with NR1D2 is “no changes in protein expression levels”.
`Cc1cc(C(=O)Oc2ccccc2C(N)=O)c(C)n1Cc1ccco1` [MMV1088447] displayed a 50% inhibitory concentration (IC50) on P. berghei liver stages of 1050 ± 290 nM. Further, the “morphological profile similarity / inferred host pathway” value in assay [2] was “phenocopied treatment with tamoxifen, endoxifen and lichochalcone A”. In assay [3], the “number of merozoites per schizont relative to DMSO” value was “significant reduction” and the “parasite size relative to DMSO controls” value is “smaller”. In addition, the “NR1D2 protein expression level” value with NR1D2 is reported as “dose dependent reduction”. The “NR1D2 RNA expression levels” value with NR1D2 transcript was “no significant changes”. Besides, the “difference in IC50 in NR1D2 knockdown lines relative to wild type cells” value in assay [4] is given as “did not see any differences”. Moreover, the “activity against asexual blood stages” value in assay [5] is “little activity”.

By IC50 is commonly meant the midpoint of a concentration-inhibition curve. Read a low IC50 as greater potency in that assay.
